The values below come from ChEMBL document CHEMBL3351413, “Development of quinone analogues as dynamin GTPase inhibitors” (Eur J Med Chem, 2014).

Activity calls are given as the source filed them. The calls are words filed in the database; no cut-off is given here. Some results are limits rather than exact numbers.

The first experiment has as its target T1, Dynamin-2 (Rattus norvegicus) (UniProt P39052).
T1 sequence (whole entry): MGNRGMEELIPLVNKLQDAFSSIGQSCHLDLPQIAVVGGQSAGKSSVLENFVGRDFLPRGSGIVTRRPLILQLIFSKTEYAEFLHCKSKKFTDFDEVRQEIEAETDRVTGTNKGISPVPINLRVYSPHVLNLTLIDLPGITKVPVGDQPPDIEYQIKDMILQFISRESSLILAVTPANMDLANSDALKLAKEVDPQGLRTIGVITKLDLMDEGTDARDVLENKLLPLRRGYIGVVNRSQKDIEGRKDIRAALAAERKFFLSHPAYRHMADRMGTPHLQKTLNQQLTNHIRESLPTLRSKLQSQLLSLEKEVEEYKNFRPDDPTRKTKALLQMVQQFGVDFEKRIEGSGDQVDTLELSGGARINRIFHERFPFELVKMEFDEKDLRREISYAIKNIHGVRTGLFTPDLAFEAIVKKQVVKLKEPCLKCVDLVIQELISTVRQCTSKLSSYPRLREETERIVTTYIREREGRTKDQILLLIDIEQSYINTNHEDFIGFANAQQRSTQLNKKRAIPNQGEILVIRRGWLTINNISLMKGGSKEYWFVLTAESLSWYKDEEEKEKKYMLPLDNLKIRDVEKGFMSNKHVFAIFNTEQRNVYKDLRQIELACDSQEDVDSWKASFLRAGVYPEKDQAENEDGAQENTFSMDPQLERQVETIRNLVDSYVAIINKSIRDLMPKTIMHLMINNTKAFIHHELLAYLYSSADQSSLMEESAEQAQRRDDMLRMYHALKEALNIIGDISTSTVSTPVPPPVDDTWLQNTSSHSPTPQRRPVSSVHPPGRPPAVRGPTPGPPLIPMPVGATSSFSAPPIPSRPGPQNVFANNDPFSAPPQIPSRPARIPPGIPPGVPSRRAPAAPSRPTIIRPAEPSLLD
In words: Inhibition of phosphatidylserine-stimulated GTPase activity of recombinant rat Dynamin 2 expressed in Sf21 cells assessed as inhibition of orthophosphate release from GTP up to 300 uM by malachite green method.
Settings: not given
In short, it runs like this: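 His-6-tagged rat dynII from pIEx-6-transfected Sf21 cells (polyethylenimine, DNA:PEI 1:5, 48 h), purified on GST-Amph2-SH3-sepharose. Enzyme at 50 nM final was stimulated with phosphatidylserine liposomes for 90 min. GTP-derived Pi release was read colorimetrically with Malachite Green. Final DMSO was at most 3.3%.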
Regarding `O=C1C=C(NCc2ccccc2)C(=O)C=C1NCc1ccccc1`, the inhibition entry was “inactive”.

System in a further experiment: not listed separately
The experiment can be described thus: Inhibition of phosphatidylserine-stimulated GTPase activity of sheep brain Dynamin 1 expressed in Sf21 cells assessed as inhibition of orthophosphate release from GTP up to 300 uM by malachite green method. As to conditions: Ovis aries. In outline:
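DynI at 50 nM final was stimulated with phosphatidylserine liposomes for 30 min. Orthophosphate released from GTP was detected colorimetrically by Malachite Green. Compounds came from 30 mM DMSO stocks diluted in 50% DMSO/20 mM Tris-HCl pH 7.4; final DMSO was at most 3.3%.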
With `O=C1C=C(Nc2ccccc2)C(=O)c2ccccc21`, the inhibition result was “inactive”. For the compound `CCCCNC1=CC(=O)C(NCCCC)=CC1=O`, the inhibition entry is “inactive”. Take `O=C1C=C(NCc2ccc(F)cc2)C(=O)C=C1NCc1ccc(F)cc1`: the inhibition result was “inactive”. Take `C=CCNC1=CC(=O)C(NCC=C)=CC1=O`: the inhibition entry is “inactive”. Consider `O=C(O)c1ccc(NC2=CC(=O)c3ccccc3C2=O)cc1`, for which the inhibition result is “inactive”.

`O=C1C=C(NCc2cccnc2)C(=O)C=C1NCc1cccnc1`: the inhibition entry was “inactive”. The same measure, in the same setting: as for `O=C1C=C(NCCO)C(=O)c2ccccc21`, the entry is “inactive”; as for `O=C1C=C(Nc2cccc(CO)c2)C(=O)C=C1Nc1cccc(CO)c1`, “inactive”. Same read-out and setting: as for `CCCNC1=CC(=O)C(NCCC)=CC1=O`, the entry is “inactive”; as for `COCCCNC1=CC(=O)C(NCCCOC)=CC1=O`, “inactive”; as for `COc1ccccc1NC1=CC(=O)C(Nc2ccccc2OC)=CC1=O`, “inactive”.

Regarding `COc1ccc(CNC2=CC(=O)c3ccccc3C2=O)cc1`, the inhibition result was “inactive”. Regarding `CC(C)CCNC1=CC(=O)C(NCCC(C)C)=CC1=O`, the inhibition entry is “inactive”.

Consider `CCCCCNC1=CC(=O)C(NCCCCC)=CC1=O`, for which the inhibition entry was “inactive”. On the same count and under the same terms, next, `O=C1C=C(NCCCO)C(=O)c2ccccc21`: “inactive”; `O=C1C=C(NCCCCl)C(=O)C=C1NCCCCl`: “inactive”; `Cc1ccccc1NC1=CC(=O)C(Nc2ccccc2C)=CC1=O`: “inactive”.

For the compound `CSCCNC1=CC(=O)C(NCCSC)=CC1=O`, the inhibition result was “inactive”. Take `O=C1C=C(NCCc2ccccc2)C(=O)C=C1NCCc1ccccc1`: the inhibition result is “inactive”. The same measure, in the same setting: as for `COCCNC1=CC(=O)C(NCCOC)=CC1=O`, the entry is “inactive”. On to `O=C1C=C(NCCCO)C(=O)C=C1NCCCO`, for which the inhibition result was “inactive”. Still for that read-out and setting: next, `O=C1C=C(NCCCCO)C(=O)C=C1NCCCCO`: “inactive”. On the same count and under the same terms, as for `O=C1C=C(NCc2ccc(Cl)cc2)C(=O)C=C1NCc1ccc(Cl)cc1`, the entry is “inactive”; as for `O=C1C=C(Nc2ccccc2)C(=O)C=C1Nc1ccccc1`, “inactive”; as for `O=C1C=C(NCc2ccccc2)C(=O)c2ccccc21`, “inactive”. In the case of `CCNC1=CC(=O)C(NCC)=CC1=O`, the inhibition result is “inactive”.

For `O=C(O)c1cccc(NC2=CC(=O)c3ccccc3C2=O)c1`, the inhibition entry is “inactive”. The same measure, in the same setting: as for `O=C1C=C(NCc2ccccc2)C(=O)C=C1NCc1ccccc1`, the entry is “inactive”. Take `O=C1C=C(NCc2ccc(Br)cc2)C(=O)C=C1NCc1ccc(Br)cc1`: the inhibition entry was “inactive”.

For the compound `Cc1ccc(CNC2=CC(=O)C(NCc3ccc(C)cc3)=CC2=O)cc1`, the inhibition result is “inactive”.

System in another experiment: not listed separately
The experiment can be described thus: Competitive inhibition of phosphatidylserine-stimulated GTPase activity of sheep brain Dynamin 1 expressed in Sf21 cells by Lineweaver-Burk plot method in presence of Mg2+ and GTP. As to conditions: Ovis aries.
As to `O=C1C=C(Nc2ccc(CO)cc2)C(=O)C=C1Nc1ccc(CO)cc1`, the inhibition entry is “Active”.

System in another experiment: not listed separately
The experiment can be described thus: Inhibition of phosphatidylserine-stimulated GTPase activity of sheep brain Dynamin 1 expressed in Sf21 cells assessed as inhibition of orthophosphate release from GTP by malachite green method. Set-up: species or system Ovis aries.
Settings: not given
In short, it runs like this:
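DynI at 50 nM, stimulated with phosphatidylserine liposomes for 30 min. Pi release from GTP detected colorimetrically by malachite green. Compounds diluted from DMSO stocks, final DMSO at most 3.3%.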
Turning to `COc1cccc(NC2=CC(=O)C(Nc3cccc(OC)c3)=CC2=O)c1`, the IC50 (as a rule, the concentration at which inhibition is half-maximal) is over 300 µM.

For the compound `O=C1C=C(Nc2cccc(CO)c2)C(=O)c2ccccc21`, the IC50 is 30.3 µM. The same measure, in the same setting: next, `COc1ccc(CNC2=CC(=O)C(NCc3ccc(OC)cc3)=CC2=O)cc1`: 170 µM. The same measure, in the same setting: next, `O=C1C=C(Nc2ccc(C(=O)O)cc2)C(=O)C=C1Nc1ccc(C(=O)O)cc1`: 10.6 µM. Turning to `CN(C)CCNC1=CC(=O)C(NCCN(C)C)=CC1=O`, the IC50 is over 300 µM. On the same count and under the same terms, next, `O=C1C=C(NCCCBr)C(=O)C=C1NCCCBr`: 58 µM. As for `O=C1C=C(Nc2ccccc2C(=O)O)C(=O)C=C1Nc1ccccc1C(=O)O`, the IC50 worked out at 50.2 µM. Still for that read-out and setting: next, `O=C1C=C(Nc2ccccc2CO)C(=O)C=C1Nc1ccccc1CO`: over 300 µM; `O=C1C=C(Nc2ccccc2Br)C(=O)C=C1Nc1ccccc1Br`: 387 µM; `O=C1C=C(NCCO)C(=O)C=C1NCCO`: 116 µM.

For the compound `O=C1C=C(Nc2ccc(CO)cc2)C(=O)c2ccccc21`, the IC50 was found to be 29.5 µM. Consider `O=C(O)c1ccccc1NC1=CC(=O)c2ccccc2C1=O`, for which the IC50 is 314 µM. For `O=C1C=C(Nc2ccc(CO)cc2)C(=O)C=C1Nc1ccc(CO)cc1`, the IC50 was found to be 21.5 µM.

`COc1ccc(NC2=CC(=O)C(Nc3ccc(OC)cc3)=CC2=O)cc1`: the IC50 is over 300 µM. Same read-out and setting: next, `O=C1C=C(Nc2ccc(O)cc2)C(=O)C=C1Nc1ccc(O)cc1`: 11.1 µM. Regarding `O=C1C=C(Nc2ccc(O)cc2)C(=O)c2ccccc21`, the IC50 amounted to 22.4 µM. The same measure, in the same setting: next, `CCCCCCNC1=CC(=O)C(NCCCCCC)=CC1=O`: over 300 µM.

Regarding `O=C1C=C(NCc2ccccc2)C(=O)C=C1NCc1ccccc1`, the IC50 is 273 µM. Still for that read-out and setting: next, `O=C1C=C(Nc2cccc(O)c2)C(=O)c2ccccc21`: 109 µM; `O=C1C=C(Nc2cccc(O)c2)C(=O)C=C1Nc1cccc(O)c1`: 57.9 µM. As for `O=C1C=C(Nc2cccc(C(=O)O)c2)C(=O)C=C1Nc1cccc(C(=O)O)c1`, the IC50 worked out at 25.4 µM.

Regarding `O=C1C=C(NCc2ccc(O)cc2)C(=O)C=C1NCc1ccc(O)cc1`, the IC50 stood at 112 µM.

Turning to `O=C1C=C(NCc2ccc(C(=O)O)cc2)C(=O)C=C1NCc1ccc(C(=O)O)cc1`, the IC50 was 29 µM. As to `O=C1C=C(NCc2ccc(O)cc2)C(=O)c2ccccc21`, the IC50 came to 150 µM.

Another experiment has as its target T2, Dynamin-2 (Rattus norvegicus, UniProt P39052).
T2 sequence (P39052 whole entry): T1 sequence (whole entry)
The experiment can be described thus: Inhibition of phosphatidylserine-stimulated GTPase activity of recombinant rat Dynamin 2 expressed in Sf21 cells assessed as inhibition of orthophosphate release from GTP by malachite green method.
Settings: not given
In short, it runs like this: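 His-6-tagged rat dynII expressed in Sf21 cells after polyethylenimine transfection (48 h), purified on GST-Amph2-SH3-sepharose. Enzyme at 50 nM, stimulated with phosphatidylserine liposomes for 90 min. Pi release from GTP read colorimetrically with malachite green. Final DMSO at most 3.3%.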
As for `O=C1C=C(Nc2ccc(C(=O)O)cc2)C(=O)C=C1Nc1ccc(C(=O)O)cc1`, the IC50 amounted to 9.1 µM.

Consider `O=C1C=C(Nc2ccc(O)cc2)C(=O)C=C1Nc1ccc(O)cc1`, for which the IC50 is 23.6 µM.

Take `O=C1C=C(Nc2cccc(O)c2)C(=O)C=C1Nc1cccc(O)c1`: the IC50 worked out at 43.7 µM.

For `O=C1C=C(Nc2cccc(C(=O)O)c2)C(=O)C=C1Nc1cccc(C(=O)O)c1`, the IC50 was determined as 14.7 µM.

A further experiment concerns the target T3, Dynamin-1 (Homo sapiens) (UniProt Q05193).
T3 sequence (whole entry): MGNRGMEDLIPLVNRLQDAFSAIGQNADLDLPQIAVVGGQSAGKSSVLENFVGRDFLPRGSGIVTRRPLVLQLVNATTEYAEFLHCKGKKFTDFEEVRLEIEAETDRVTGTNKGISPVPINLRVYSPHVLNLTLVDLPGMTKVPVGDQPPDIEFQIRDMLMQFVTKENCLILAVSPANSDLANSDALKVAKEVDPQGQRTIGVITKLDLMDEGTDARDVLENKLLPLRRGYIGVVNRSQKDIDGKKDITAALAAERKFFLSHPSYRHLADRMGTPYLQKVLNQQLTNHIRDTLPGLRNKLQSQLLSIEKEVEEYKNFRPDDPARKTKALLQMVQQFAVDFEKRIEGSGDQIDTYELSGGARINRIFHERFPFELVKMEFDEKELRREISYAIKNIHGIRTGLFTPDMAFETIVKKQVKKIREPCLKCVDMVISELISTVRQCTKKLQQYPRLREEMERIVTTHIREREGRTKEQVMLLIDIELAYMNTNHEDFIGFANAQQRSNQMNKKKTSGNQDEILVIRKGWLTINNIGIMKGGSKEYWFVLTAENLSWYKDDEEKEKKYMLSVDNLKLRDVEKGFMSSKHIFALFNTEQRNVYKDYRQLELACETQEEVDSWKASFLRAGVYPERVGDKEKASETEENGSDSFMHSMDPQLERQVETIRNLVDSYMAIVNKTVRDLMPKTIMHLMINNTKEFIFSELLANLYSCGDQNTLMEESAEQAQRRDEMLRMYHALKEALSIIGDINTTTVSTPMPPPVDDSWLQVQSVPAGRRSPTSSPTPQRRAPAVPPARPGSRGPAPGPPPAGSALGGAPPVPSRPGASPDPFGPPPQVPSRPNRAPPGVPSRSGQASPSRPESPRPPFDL
The experiment can be described thus: Inhibition of Dynamin 1 in serum-starved human U2OS cells assessed as inhibition of clathrin-mediated Alexa-495-cojugated transferrin uptake pretreated up to 300 uM for 30 mins by high-content imaging method. Format: cell-based.
Settings: not given
In outline:
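U2OS cells plated on fibronectin-coated glass to 70–80% confluency and serum-starved overnight (16 h). Pretreated with compound or 1% DMSO vehicle for 30 min, then given fluorescent transferrin for 8 min at 37 °C.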
`O=C1C=C(Nc2cccc(O)c2)C(=O)C=C1Nc1cccc(O)c1`: the inhibition result is “inactive”.
